Experiment [1] deals with Rattus norvegicus. Put plainly: Antiinflammatory activity in male Sprague-Dawley rat assessed as inhibition of carrageenan-induced rat paw edema dosed subcutaneously equimolar to 70 mg/kg, sc ibuprofen administered 1 hr before carrageenan challenge measured 1 hr post carrageenan challenge relative to control. The format is functional. The conditions noted are these: route subcutaneous. An outline of the steps: (§1)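 Male Sprague-Dawley rats, 150–170 g, 5 per group. Compounds were given subcutaneously in DMSO at doses equimolar to the reference. One hour later, 0.1 mL of 1% carrageenan was injected subplantar into the right hind paw. Right-minus-left paw volume was read by water plethysmometer at 1, 2, 3 and 4 h. %inhibition = (1 − swelling treated/swelling control) × 100. Controls received DMSO s.c. Mean ± SE reported.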
On the technique in general: In the carrageenan paw model, swelling and tenderness develop within hours.

For experiment [2], the system named is Rattus norvegicus. Put plainly: Antiinflammatory activity in male Sprague-Dawley rats assessed as inhibition of carrageenan-induced rat paw edema dosed subcutaneously equimolar to 70 mg/kg, sc ibuprofen administered 1 hr before carrageenan challenge measured 2 hrs post carrageenan challenge relative to control. It counts as functional. The conditions noted are these: route subcutaneous. An outline of the steps: as §1

Experiment [3] concerns Rattus norvegicus. Put plainly: Antiinflammatory activity in male Sprague-Dawley rats assessed as inhibition of carrageenan-induced rat paw edema dosed subcutaneously equimolar to 70 mg/kg, sc ibuprofen administered 1 hr before carrageenan challenge measured 3 hrs post carrageenan challenge relative to control. The format is functional. The conditions noted are these: route subcutaneous. In outline:
as §1

The subject of experiment [4] is Rattus norvegicus. Put plainly: Antiinflammatory activity in male Sprague-Dawley rats assessed as inhibition of carrageenan-induced rat paw edema dosed subcutaneously equimolar to 70 mg/kg, sc ibuprofen administered 1 hr before carrageenan challenge measured 4 hrs post carrageenan challenge relative to control. The format is functional. Conditions: route subcutaneous. An outline of the steps: as §1

In experiment [5] the test system is Staphylococcus aureus. Put plainly: Antimicrobial activity against Staphylococcus aureus ATCC 29213 after 24 hrs by microdilution technique. It counts as functional. Conditions: ATCC 29213, 24 h. An outline of the steps: (§2)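 MIC by microdilution per NCCLS 1997 guidelines. Bacteria were subcultured overnight on Mueller-Hinton agar at 37 °C and passaged at least twice. Compounds were serially two-fold diluted in DMSO from 1024 to 16, mixed with nutrient agar, and inoculated. Incubation was 37 °C in a humid chamber for 24 h. MIC = lowest concentration completely inhibiting macroscopic growth. DMSO, organism-only and medium-only wells served as controls.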
On the technique in general: Dilution methods test growth across graded concentrations, often in twofold steps.

Experiment [6] deals with Escherichia coli. Put plainly: Antimicrobial activity against Escherichia coli ATCC 25922 after 24 hrs by microdilution technique. The conditions noted are these: ATCC 25922, 24 h. It counts as functional. An outline of the steps:
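MIC by two-fold serial microdilution on Mueller-Hinton agar per NCCLS 1997. Compounds were dissolved in DMSO at 1024, 512, 256, 128, 64, 32 and 16 […] and mixed with sterile nutrient agar, then inoculated with bacteria subcultured overnight at 37 °C on MHA (passaged at least twice). Incubation was 37 °C in a humid chamber and endpoints were read at 24 h. MIC is the lowest concentration completely inhibiting macroscopic growth. DMSO, organism-only and medium-only wells served as controls.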

Experiment [7] has as its system Pseudomonas aeruginosa. Put plainly: Antimicrobial activity against Pseudomonas aeruginosa ATCC […] after 24 hrs by microdilution technique. It counts as functional. In outline: as §2
In experiment [8] the test system is Bacillus subtilis. Put plainly: Antimicrobial activity against Bacillus subtilis ATCC 6633 after 24 hrs by microdilution technique. The format is functional. Conditions: for MIC: ATCC 6633, 24 h. In outline: as §2
The test system of experiment [9] is Bacillus subtilis. Put plainly: Antimicrobial activity against Bacillus subtilis ATCC 6633 at 20 to 30 ug/ml after 24 hrs by disk diffusion method. It counts as functional, organism-based. In outline: (§3)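 Disc diffusion per Bauer et al. Inhibition zones were recorded. DMSO served as the solvent control. Amoxicillin and fluconazole served as reference agents.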

Experiment [10] deals with Staphylococcus aureus. Put plainly: Antimicrobial activity against Staphylococcus aureus ATCC 29213 at 20 to 30 ug/ml after 24 hrs by disk diffusion method. The format is functional, organism-based. An outline of the steps:
as §3
(In general: A growth-free zone around the sample is the usual read-out of agar diffusion tests.)

Experiment [11] relates to Escherichia coli. Put plainly: Antimicrobial activity against Escherichia coli ATCC 25922 at 20 to 30 ug/ml after 24 hrs by disk diffusion method. It counts as functional, organism-based. In outline:
as §3

The subject of experiment [12] is Pseudomonas aeruginosa. Put plainly: Antimicrobial activity against Pseudomonas aeruginosa ATCC […] at 20 to 30 ug/ml after 24 hrs by disk diffusion method. It counts as functional, organism-based. In outline:
as §3

For a further experiment, the system named is Candida albicans. Put plainly: Antimicrobial activity against Candida albicans ATCC 10231 at 20 to 30 ug/ml after 24 hrs by disk diffusion method. It counts as functional, organism-based. In outline:
as §3

The subject of a further experiment is Mycolicibacterium phlei. Put plainly: Antimicrobial activity against Mycobacterium phlei ATCC 10142 at 20 to 30 ug/ml after 24 hrs by disk diffusion method. It counts as functional, organism-based.

Converted amounts (≈) assume the structure as drawn. The source made the active and inactive calls.

A word on the inhibition in vivo: it is the percentage by which the read-out fell short of the control. Regarding `Cc1ccccc1Nc1ncnc2c1c(-c1ccccc1)c(-c1ccccc1)n2-c1c(C)c(=O)n(-c2ccccc2)n1C`, the inhibition in vivo in the experiment with Rattus norvegicus [1] was 1.95%; with Rattus norvegicus [2], 5.17%; in the experiment with Rattus norvegicus [3], 13.3%; in the experiment with Rattus norvegicus [4] it was 28%.

Turning to `CC(C)Cc1ccc(C(C)C(=O)O)cc1` (stereo not drawn) [IBUPROFEN], the inhibition in vivo was determined as 6.08% in the experiment on Rattus norvegicus [1], 60.7% in the experiment with Rattus norvegicus [3] and 69.5% in the experiment on Rattus norvegicus [4]. Moreover, the inhibition in vivo at 70 mg/kg in the experiment with Rattus norvegicus [2] (dose equimolar to 70 mg/kg ibuprofen) worked out at 45%.

One may read the MIC as the smallest concentration in the dilution series that meets the test's criterion for growth inhibition. High values mean a need for much substance, low ones inhibition by little substance. With `CC1(C)S[C@@H]2[C@H](NC(=O)[C@H](N)c3ccc(O)cc3)C(=O)N2[C@H]1C(=O)O` [AMOXICILLIN], the minimum inhibitory concentration (MIC) against Staphylococcus aureus [5] is 1 µg/mL (≈ 2.74 µM); in the experiment on Escherichia coli [6], 256 µg/mL (≈ 701 µM); against Pseudomonas aeruginosa [7] it was 64 µg/mL (≈ 175 µM); in the experiment with Bacillus subtilis [8] it was 64 µg/mL (≈ 175 µM).

As to `Cc1c(-n2c(-c3ccccc3)c(-c3ccccc3)c3c2ncn2ncnc32)n(C)n(-c2ccccc2)c1=O`, the inhibition in vivo with Rattus norvegicus [1] was 1.73%; in the experiment on Rattus norvegicus [2], 4.92%; with Rattus norvegicus [3] it was 9.9%; in the experiment with Rattus norvegicus [4], 28.7%.

`Cc1nc2c(c(-c3ccccc3)c(-c3ccccc3)n2-c2c(C)c(=O)n(-c3ccccc3)n2C)c(=O)[nH]1`: the inhibition in vivo in the experiment with Rattus norvegicus [1] worked out at 2.16%; with Rattus norvegicus [2], 5.37%; in the experiment with Rattus norvegicus [3], 13.2%; with Rattus norvegicus [4], 27.6%. In addition, the result in the experiment on Bacillus subtilis [8] was Active.

For `Cc1c(-n2c(-c3ccccc3)c(-c3ccccc3)c3c(=S)[nH]cnc32)n(C)n(-c2ccccc2)c1=O`, the result in the experiment with Bacillus subtilis [9], in the experiment with Staphylococcus aureus [10], with Escherichia coli [11], in the experiment on Pseudomonas aeruginosa [12], in the experiment on Candida albicans and in the experiment with Mycolicibacterium phlei was inactive. The inhibition in vivo turned out to be 0% with Rattus norvegicus [1], 0% in the experiment on Rattus norvegicus [2], 73.3% in the experiment with Rattus norvegicus [3] and 64.3% in the experiment with Rattus norvegicus [4].

With `CCO/C=N/c1c(C#N)c(-c2ccccc2)c(-c2ccccc2)n1-c1c(C)c(=O)n(-c2ccccc2)n1C`, the result with Bacillus subtilis [9], with Staphylococcus aureus [10], with Escherichia coli [11], in the experiment on Pseudomonas aeruginosa [12], in the experiment on Candida albicans and with Mycolicibacterium phlei was inactive.

On to `Cc1c(-n2c(N)c(C(N)=O)c(-c3ccccc3)c2-c2ccccc2)n(C)n(-c2ccccc2)c1=O`, for which the outcome in the experiment with Bacillus subtilis [9], in the experiment on Staphylococcus aureus [10], in the experiment with Escherichia coli [11], with Pseudomonas aeruginosa [12], in the experiment with Candida albicans and in the experiment with Mycolicibacterium phlei was inactive. Besides, the inhibition in vivo was found to be 19.1% with Rattus norvegicus [1], 26.1% with Rattus norvegicus [2], 47.8% with Rattus norvegicus [3] and 62.5% in the experiment on Rattus norvegicus [4].

For `Cc1c(-n2c(-c3ccccc3)c(-c3ccccc3)c3c2ncn2nnnc32)n(C)n(-c2ccccc2)c1=O`, the outcome in the experiment on Bacillus subtilis [9], in the experiment on Staphylococcus aureus [10], with Escherichia coli [11], in the experiment with Pseudomonas aeruginosa [12], in the experiment with Candida albicans and in the experiment on Mycolicibacterium phlei was inactive.

For `Cc1c(-n2c(-c3ccccc3)c(-c3ccccc3)c3c(NN)ncnc32)n(C)n(-c2ccccc2)c1=O`, the inhibition in vivo was 43.7% in the experiment with Rattus norvegicus [1], 46.1% in the experiment on Rattus norvegicus [2], 65.1% with Rattus norvegicus [3] and 54% with Rattus norvegicus [4].

For `Cc1c(-n2c(-c3ccccc3)c(-c3ccccc3)c3c(Nc4ccccc4)ncnc32)n(C)n(-c2ccccc2)c1=O`, the inhibition in vivo with Rattus norvegicus [1] turned out to be 1.99%; in the experiment with Rattus norvegicus [2], 5.11%; with Rattus norvegicus [3], 13%; in the experiment on Rattus norvegicus [4], 27.9%.

`Cc1c(-n2c(-c3ccccc3)c(-c3ccccc3)c3c(Cl)ncnc32)n(C)n(-c2ccccc2)c1=O`: the outcome in the experiment on Bacillus subtilis [9], with Staphylococcus aureus [10], in the experiment with Escherichia coli [11], in the experiment with Pseudomonas aeruginosa [12], in the experiment on Candida albicans and in the experiment with Mycolicibacterium phlei was inactive.

As for `Cc1c(-n2c(-c3ccccc3)c(-c3ccccc3)c3c(=O)[nH]cnc32)n(C)n(-c2ccccc2)c1=O`, the outcome with Bacillus subtilis [9], in the experiment on Staphylococcus aureus [10], in the experiment on Escherichia coli [11], in the experiment with Pseudomonas aeruginosa [12], in the experiment on Candida albicans and in the experiment with Mycolicibacterium phlei was inactive. Further, the inhibition in vivo in the experiment on Rattus norvegicus [1] is 63%; with Rattus norvegicus [2], 60.6%; in the experiment with Rattus norvegicus [3], 60%; in the experiment with Rattus norvegicus [4], 27.1%. The same compound registered an MIC against Bacillus subtilis [8] of 256 µg/mL (≈ 541 µM).

`CC(=O)Nc1c(C#N)c(-c2ccccc2)c(-c2ccccc2)n1-c1c(C)c(=O)n(-c2ccccc2)n1C`: the MIC with Staphylococcus aureus [5] and against Bacillus subtilis [8] was 256 µg/mL (≈ 525 µM) throughout. Further, the inhibition in vivo came to 1.73% in the experiment with Rattus norvegicus [1], 3.07% in the experiment on Rattus norvegicus [2], 66.5% in the experiment with Rattus norvegicus [3] and 46.4% in the experiment on Rattus norvegicus [4].

For the compound `Cc1c(-n2c(-c3ccccc3)c(-c3ccccc3)c3c(N/N=C/c4ccccc4)ncnc32)n(C)n(-c2ccccc2)c1=O`, the inhibition in vivo in the experiment on Rattus norvegicus [1] is 47.8%; in the experiment with Rattus norvegicus [2], 59.6%; in the experiment with Rattus norvegicus [3], 90.8%; in the experiment on Rattus norvegicus [4], 48.4%.

`Cc1c(-n2c(N)c(C#N)c(-c3ccccc3)c2-c2ccccc2)n(C)n(-c2ccccc2)c1=O`: the inhibition in vivo was found to be 9.5% with Rattus norvegicus [1], 36.5% in the experiment with Rattus norvegicus [2], 62.6% in the experiment with Rattus norvegicus [3] and 64.7% in the experiment on Rattus norvegicus [4]. This compound also came in with a minimum inhibitory concentration (MIC) in the experiment on Bacillus subtilis [8] of 512 µg/mL (≈ 1150 µM).

As for `Cc1c(-n2c(-c3ccccc3)c(-c3ccccc3)c3c(=N)[nH]cnc32)n(C)n(-c2ccccc2)c1=O`, the inhibition in vivo with Rattus norvegicus [1] turned out to be 0.89%; with Rattus norvegicus [2] it was 2.35%; with Rattus norvegicus [3] it was 11.4%; in the experiment on Rattus norvegicus [4] it was 27.5%. The lowest concentration to inhibit growth in the experiment on Bacillus subtilis [8] (MIC) was 512 µg/mL (≈ 1080 µM).

Source of the values: ChEMBL document CHEMBL1806480, “New condensed pyrroles of potential biological interest syntheses and structure-activity relationship studies” (2011).
